# ChEMBL document CHEMBL4732105, “First orally bioavailable prodrug of proteolysis targeting chimera (PROTAC) degrades cyclin-dependent kinases 2/4/6 in vivo” (Eur J Med Chem, 2021)
# Activity calls are given as the source filed them. No cut-off for these calls is given here.
# How the values were obtained:
# [1] = biological target: T1, Protein cereblon/Cyclin-dependent kinase 2 (Mus musculus) (UniProt P97377+Q8C7D2); test: Protac activity at CRBN/CDK2 in mouse B16F10 cells assessed as induction of CDK2 protein degradation after 12 hrs by Western blot analysis; type: cell-based; conditions: B16-F10, dose 62.5-1000 nM
# Summary of the method: (§1)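 B16F10 and A375 cells treated with DMSO or serial dilutions of compound for 12 h (concentration series), or for the indicated times (time course). CDK2, CDK4 and CDK6 protein levels determined by western blot.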
# [2] = biological target: T2, Protein cereblon/Cyclin-dependent kinase 4 (Mus musculus) (UniProt P30285+Q8C7D2); test: Protac activity at CRBN/CDK4 in mouse B16F10 cells assessed as induction of CDK4 protein degradation at 500 nM by Western blot analysis; type: cell-based; conditions: B16-F10, time hrs <=12, TDE = time-dependent effect; summary of the method: as §1
# [3] = biological target: T3, Protein cereblon/Cyclin-dependent kinase 6 (Mus musculus) (UniProt Q8C7D2+Q64261); test: Protac activity at CRBN/CDK6 in mouse B16F10 cells assessed as induction of CDK6 protein degradation at 500 nM by Western blot analysis; type: cell-based; conditions: B16-F10, time hrs <=12, TDE = time-dependent effect; summary of the method: as §1
# B16-F10 [4] = test: Inhibition of colony formation in mouse B16F10 cells at 50 to 100 nM measured after 7 days by crystal violet staining based colony formation assay; type: functional, cell-based; conditions: dose 50-100 nM, time 7.0 day
# Summary of the method: (§2)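 Colony formation (long-term growth) assay in A375 and B16F10 cells under continuous compound exposure for 7 days, then clonogenic growth quantified. Mean ± SD, n = 3; Student's t-test.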
# A-375 [5] = test: Inhibition of colony formation in human A-375 cells at 250 to 500 nM measured after 7 days by crystal violet staining based colony formation assay; type: functional, cell-based; conditions: dose 250-500 nM, time 7.0 day; summary of the method: as §2
# B16-F10 [6] = test: Induction of apoptosis in mouse B16F10 cells incubated for 48 hrs by Annexin V-FITC/PI staining based flow cytometry; type: functional, cell-based; conditions: dose nM <=1000, time 48.0 hrs
# A-375 [7] = test: Induction of apoptosis in human A-375 cells assessed as increase in cleaved PARP level incubated for 48 hrs by Western blot analysis; type: functional, cell-based; conditions: dose nM <=2000, time 48.0 hrs
# Summary of the method: (§3)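 A375 and B16F10 cells incubated with compound for 48 h. Cleaved caspase-3, cleaved PARP, total P53, Bcl-2 and Bax measured by western blot.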
# B16-F10 [8] = test: Induction of apoptosis in mouse B16F10 cells assessed as increase in cleaved caspase 3 level incubated for 48 hrs by Western blot analysis; type: functional, cell-based; conditions: dose nM <=1000, time 48.0 hrs; summary of the method: as §3
# A-375 [9] = test: Induction of apoptosis in human A-375 cells assessed as increase in cleaved caspase 3 level incubated for 48 hrs by Western blot analysis; type: functional, cell-based; conditions: dose nM <=2000, time 48.0 hrs; summary of the method: as §3
# B16-F10 [10] = test: Induction of apoptosis in mouse B16F10 cells assessed as increase in bax level upto 1000 nM incubated for 48 hrs by Western blot analysis; type: functional, cell-based; conditions: dose nM <=1000, time 48.0 hrs; summary of the method: as §3
# B16-F10 [11] = test: Induction of apoptosis in mouse B16F10 cells assessed as decrease in Bcl-2 level upto 1000 nM incubated for 48 hrs by Western blot analysis; type: functional, cell-based; conditions: dose nM <=1000, time 48.0 hrs; summary of the method: as §3
# [12] = Cmax in Sprague-Dawley rat at 200 mg/kg, po; type: ADME, organism-based; design: route oral, dose 200 mg/kg; conditions: in vivo
# Summary of the method: (§4)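 Single oral dose of 200 mg/Kg to SD rats (n = 3). Prodrug and released active degrader quantified in plasma over 0–12 h; Cmax, Tmax and AUC0-12 derived by non-compartmental model.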
# [13] = Tmax in Sprague-Dawley rat at 10 mg/kg, iv; type: ADME, organism-based; conditions: in vivo
# Summary of the method: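 SD rats, n = 3, single dose of prodrug: IV by tail vein at 10 mg/Kg, or PO at 200 mg/Kg. Plasma levels of prodrug and released active degrader followed over 0–12 h. Parameters derived by a non-compartmental model.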
# [14] = AUC (0 to 12 hrs) in Sprague-Dawley rat at 200 mg/kg, po; type: ADME, organism-based; design: time < 12 hr, route oral, dose 200 mg/kg; conditions: in vivo; summary of the method: as §4
# [15] = AUC (0 to 12 hrs) in Sprague-Dawley rat at 10 mg/kg, iv; type: ADME, organism-based; design: time < 12 hr, route intravenous, dose 10 mg/kg; conditions: in vivo
# [16] = biological target: T3, Protein cereblon/Cyclin-dependent kinase 6 (Mus musculus); test: Protac activity at CRBN/CDK6 in mouse B16F10 cells assessed as induction of CDK6 protein degradation at 100 nM for 6 hrsin presence of Pomalidomide by Western blot analysis; type: cell-based; conditions: B16-F10, time 6.0 hrs
# Summary of the method: (§5)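 B16F10 cells pre-treated 2 h with DMSO, pomalidomide (10 μM), MG132 (20 μM) or a parent CDK ligand, then exposed to 100 nM degrader for 6 h. CDK2/4/6 protein levels read by western blot.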
# [17] = biological target: T1, Protein cereblon/Cyclin-dependent kinase 2 (Mus musculus); test: Protac activity at CRBN/CDK2 in mouse B16F10 cells assessed as induction of CDK2 protein degradation at 100 nM for 6 hrsin presence of methyl 6-(7-cyclopentyl-6-(dimethylcarbamoyl)-7H-pyrrolo[2,3-d]pyrimidin-2-ylamino)nicotinate by Western blot analysis; type: cell-based; conditions: B16-F10, time 6.0 hrs; summary of the method: as §5
# [18] = biological target: T2, Protein cereblon/Cyclin-dependent kinase 4 (Mus musculus); test: Protac activity at CRBN/CDK4 in mouse B16F10 cells assessed as induction of CDK4 protein degradation at 100 nM for 6 hrsin presence of methyl 6-(7-cyclopentyl-6-(dimethylcarbamoyl)-7H-pyrrolo[2,3-d]pyrimidin-2-ylamino)nicotinate by Western blot analysis; type: cell-based; conditions: B16-F10, time 6.0 hrs; summary of the method: as §5
# B16-F10 [19] = test: Induction of apoptosis in mouse B16F10 cells assessed as early apoptotic cells at 125 nM incubated for 48 hrs by Annexin V-FITC/PI staining based flow cytometry (reference value: 3.52%); type: functional
# B16-F10 [20] = test: Induction of apoptosis in mouse B16F10 cells assessed as early apoptotic cells at 250 nM incubated for 48 hrs by Annexin V-FITC/PI staining based flow cytometry (reference value: 3.52%); type: functional
# A-375 [21] = test: Induction of apoptosis in human A-375 cells assessed as viable cells at 250 nM incubated for 48 hrs by Annexin V-FITC/PI staining based flow cytometry (reference value: 93.3%); type: functional; conditions: read-out: Activity
# A-375 [22] = test: Induction of apoptosis in human A-375 cells assessed as early apoptotic cells at 250 nM incubated for 48 hrs by Annexin V-FITC/PI staining based flow cytometry (reference value: 2.82%); type: functional
# A-375 [23] = test: Induction of apoptosis in human A-375 cells assessed as late apoptotic cells at 1000 nM incubated for 48 hrs by Annexin V-FITC/PI staining based flow cytometry (reference value: 3.28%); type: functional
# B16-F10 [24] = test: Induction of cell cycle arrest in mouse B16-F10 cells assessed as accumulation at G2 phase at 25 uM incubated for 48 hrs by propidium iodide staining based flow cytometry (reference value: 18.22%); type: functional
# B16-F10 [25] = test: Induction of cell cycle arrest in mouse B16-F10 cells assessed as accumulation at G2 phase at 50 uM incubated for 48 hrs by propidium iodide staining based flow cytometry (reference value: 18.22%); type: functional
# B16-F10 [26] = test: Induction of cell cycle arrest in mouse B16-F10 cells assessed as accumulation at G2 phase at 100 uM incubated for 48 hrs by propidium iodide staining based flow cytometry (reference value: 18.22%); type: functional
# A-375 [27] = test: Induction of cell cycle arrest in human A-375 cells assessed as accumulation at G1 phase at 500 uM incubated for 48 hrs by propidium iodide staining based flow cytometry (reference value: 58.26%); type: functional
# Summary of the method: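 Tumor cells incubated 48 h in complete medium with compound or DMSO at various concentrations, stained with propidium iodide, and DNA content read by flow cytometry. G0/G1, S and G2/M fractions reported; mean ± SD, n = 3, Student's t-test.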
# T1 sequence (Q8C7D2 whole entry, looked up, other chains not shown): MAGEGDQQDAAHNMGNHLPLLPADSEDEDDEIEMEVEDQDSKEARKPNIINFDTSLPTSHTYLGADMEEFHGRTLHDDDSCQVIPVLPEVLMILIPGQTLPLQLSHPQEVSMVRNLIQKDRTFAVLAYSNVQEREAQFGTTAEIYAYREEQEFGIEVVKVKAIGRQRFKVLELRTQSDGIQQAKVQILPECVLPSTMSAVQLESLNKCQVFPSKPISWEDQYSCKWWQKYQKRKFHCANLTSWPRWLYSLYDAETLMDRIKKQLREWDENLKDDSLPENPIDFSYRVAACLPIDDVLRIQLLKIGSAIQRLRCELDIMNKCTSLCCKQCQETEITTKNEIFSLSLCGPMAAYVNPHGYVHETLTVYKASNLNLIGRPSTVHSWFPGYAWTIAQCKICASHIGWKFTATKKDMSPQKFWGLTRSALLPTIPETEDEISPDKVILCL
# T2 sequence (P30285 whole entry, looked up): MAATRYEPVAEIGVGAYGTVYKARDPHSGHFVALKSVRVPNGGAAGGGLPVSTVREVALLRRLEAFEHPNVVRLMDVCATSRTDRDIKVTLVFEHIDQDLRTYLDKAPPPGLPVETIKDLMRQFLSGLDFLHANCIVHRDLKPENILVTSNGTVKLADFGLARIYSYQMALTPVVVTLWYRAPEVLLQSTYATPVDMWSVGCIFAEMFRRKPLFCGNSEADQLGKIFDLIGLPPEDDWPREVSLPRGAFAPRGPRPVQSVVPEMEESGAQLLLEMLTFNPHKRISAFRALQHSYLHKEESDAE
# T2 sequence (Q8C7D2 whole entry, looked up): as the sequence (Q8C7D2 whole entry, looked up, other chains not shown) above
# T3 sequence (Q64261 whole entry, looked up): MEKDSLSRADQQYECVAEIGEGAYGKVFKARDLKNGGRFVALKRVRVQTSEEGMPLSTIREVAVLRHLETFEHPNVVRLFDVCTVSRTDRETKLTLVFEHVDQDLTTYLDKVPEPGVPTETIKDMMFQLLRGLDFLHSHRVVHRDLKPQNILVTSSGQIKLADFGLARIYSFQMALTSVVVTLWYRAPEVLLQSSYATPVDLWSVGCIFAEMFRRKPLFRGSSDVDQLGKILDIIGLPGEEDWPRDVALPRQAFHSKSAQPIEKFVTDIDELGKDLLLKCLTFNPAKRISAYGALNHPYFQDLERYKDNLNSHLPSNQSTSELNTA
# T3 sequence (Q8C7D2 whole entry, looked up): as the sequence (Q8C7D2 whole entry, looked up, other chains not shown) above
compound,measurement,setting,value
CN(C)C(=O)c1cc2cnc(Nc3ccc(C(=O)NCCCCCCNc4cccc5c4C(=O)N(C4CCC(=O)NC4=O)C5=O)cc3)nc2n1C1CCCC1 (configuration not stated),Activity,[1],Dose-dependent effect
same,Activity,[2],Tde
same,Activity,[3],Tde
same,inhibition,B16-F10 [4],Active
same,inhibition,A-375 [5],Active
same,Activity,B16-F10 [6],Dose-dependent effect
same,Activity,A-375 [7],Dose-dependent effect
same,Activity,B16-F10 [8],Dose-dependent effect
same,Activity,A-375 [9],Dose-dependent effect
same,Activity,B16-F10 [10],Active
same,Activity,B16-F10 [11],Active
same,Cmax,[12],692 µg/mL
same,Tmax,[13],45 min
same,AUC,[14],823 µg·h/mL
same,AUC,[15],161 µg·h/mL
same,Activity,[16],inactive
same,Activity,[17],inactive
same,Activity,[18],inactive
same,Activity,B16-F10 [19],7.15%
same,Activity,B16-F10 [20],70.3%
same,viability at 0.25 µM,A-375 [21],90.5%
same,Activity,A-375 [22],5.54%
same,Activity,A-375 [23],14.8%
same,Activity,B16-F10 [24],19.56%
same,Activity,B16-F10 [25],22.66%
same,Activity,B16-F10 [26],30.56%
same,Activity,A-375 [27],73.45%
